# Measurements gathered from unrelated publications.
# Each line is one published result; the experiments were not run side by side.
# Target: Homeodomain-interacting protein kinase 2 (HIPK2, Homo sapiens, UniProt Q9H2X6)
SMILES,assay,setting,endpoint,result
Cc1ccc(Nc2nccc(N(C)c3ccc4c(C)n(C)nc4c3)n2)cc1S(N)(=O)=O,"enzyme activity, inhibitor",0.3 µM,inhibition,7%
CN1CCN(c2cnc3c(C4CCN(C(=O)c5ccc(OC(F)(F)F)cc5N)CC4)ncnc3c2)CC1,"cell-free assay, competition with immobilised ligand",1 µM,remaining binding,100%
Clc1ccc(Nc2nnc(Cc3ccncc3)c3ccccc23)cc1,cell-free assay,0.5 µM,remaining signal,101%
COc1cc2ncnc(Nc3ccc(Oc4ccccc4)c(C)c3C)c2cc1OC,"enzyme activity, inhibitor",1 µM,inhibition,1%
COc1cc(-c2cc(-c3ccc(N4CCNCC4)cc3)cnc2C)cc(OC)c1OC,"enzyme activity, inhibitor",1 µM,inhibition,2%
Cc1c(NC(=O)c2cc(C(N)=O)nc3cc(F)ccc23)c(C(F)(F)F)nn1Cc1ccc(C#N)cc1,"cell-free assay, competition with immobilised ligand",1 µM,remaining binding,83%
CCCS(=O)(=O)Nc1ccc(F)c(C(=O)c2c[nH]c3ncc(-c4ccc(Cl)cc4)cc23)c1F,"enzyme activity, inhibitor",1 µM,inhibition,< 10%
O=C(O)c1ccc2c(c1)nc(NCCc1cccc(Cl)c1)c1ccncc12,"enzyme activity, inhibitor, radiometric",1 µM,remaining activity,20%
COc1ccc2c(c1)O[C@H](c1ccc(OC)c(OC)c1)C[C@@H]2NC(=O)C1(c2ccc3c(c2)OC(F)(F)O3)CC1,"cell-free assay, competition with immobilised ligand",1 µM,remaining binding,98%
COc1cccc(CCNc2nc3cc(C(=O)O)ccc3c3cnccc23)c1,"enzyme activity, inhibitor, radiometric",1 µM,remaining activity,10%
N#CCCc1ccc2c(c1)-c1[nH]c3ccc([N+](=O)[O-])cc3c1CC(=O)N2,cell-free assay,0.5 µM,remaining signal,106%
COc1cc(-c2cn(C3CCc4c(F)cccc4N(CC(F)(F)F)C3=O)nn2)ccc1-n1cnc(C)c1 (stereo not drawn),"cell-free assay, competition with immobilised ligand",1 µM,remaining binding,100%
O=C(O)c1ccc2c(c1)nc(Nc1cccc(F)c1)c1ccncc12,"enzyme activity, inhibitor, radiometric",1 µM,remaining activity,-1%
CN([C@@H]1CCc2c(CC(=O)O)c3ccccc3n2C1)S(=O)(=O)c1ccc(F)cc1,"cell-free assay, competition with immobilised ligand",1 µM,remaining binding,100%
CCOc1cc(-c2nncn2C)ccc1Nc1ncc2cc(C)nc(NCC(C)(C)C)c2n1,"enzyme activity, inhibitor, FRET",1 µM,inhibition,< 15%
CCCCN(CCCC)C(=O)CN1C[C@H](c2cc(OC)c3c(c2)OCO3)[C@@H](C(=O)O)[C@@H]1CC(C)(C)CCC,"cell-free assay, competition with immobilised ligand",1 µM,remaining binding,82.3%
CN(c1ncccc1CNc1nc(Nc2ccc3c(c2)CC(=O)N3)ncc1C(F)(F)F)S(C)(=O)=O,"enzyme activity, inhibitor",1 µM,inhibition,85.7%
N#Cc1cccc(Nc2nc3cc(C(=O)O)ccc3c3cncnc23)c1,"enzyme activity, inhibitor, radiometric",1 µM,remaining activity,3%
Cc1cc(NC(=O)c2cccc3cc(-c4cccc5[nH]nc(N)c45)ccc23)ccc1F,"enzyme activity, inhibitor",0.1 µM,activity vs control,103%
O=C(O)c1ccc2c(c1)nc(Nc1ccc3ccccc3c1)c1ncncc12,"enzyme activity, inhibitor, radiometric",1 µM,remaining activity,-3%
CNC(=O)Nc1ccc2c(c1)CC[C@@]21OC(=O)N(CC(=O)N(Cc2ccc(F)cc2)[C@@H](C)C(F)(F)F)C1=O,"cell-free assay, competition with immobilised ligand",1 µM,remaining binding,95%
O=C(O)c1ccc2c(c1)nc(NCCc1cccc(Cl)c1)c1ncncc12,"enzyme activity, inhibitor, radiometric",1 µM,remaining activity,36%
CCN(CC)CCNC(=O)c1c(C)[nH]c(/C=C2\C(=O)Nc3ccc(F)cc32)c1C,"enzyme activity, inhibitor",10 µM,inhibition,89%
N#Cc1cccc(Nc2nc3cc(C(=O)O)ccc3c3cnccc23)c1,"enzyme activity, inhibitor, radiometric",1 µM,remaining activity,-1%
O=C1Nc2ccc(Cl)cc2C1=Cc1cc(Cl)c(O)c(Cl)c1,cell-free assay,0.5 µM,remaining signal,122%
O=C(O)c1ccc2c(c1)nc(NCCc1cccc(F)c1)c1ccncc12,"enzyme activity, inhibitor, radiometric",1 µM,remaining activity,4%
O=C1NC(c2ccccn2)Sc2ccccc21 (stereo not drawn),"cell-free assay, competition with immobilised ligand",1 µM,remaining binding,80%
